From publication PMC5648609 (Xenobiotica; the fate of foreign compounds in biological …, 2017)
Marks after values point to notes of the source that are not given here.

Tests used:
[1] = biological target: T1, hOCT3 (Homo sapiens, UniProt O75751); assay: ASP+-based fluorescence uptake inhibition assay, hOCT3; format: cell-based
T1 sequence (O75751 1-556): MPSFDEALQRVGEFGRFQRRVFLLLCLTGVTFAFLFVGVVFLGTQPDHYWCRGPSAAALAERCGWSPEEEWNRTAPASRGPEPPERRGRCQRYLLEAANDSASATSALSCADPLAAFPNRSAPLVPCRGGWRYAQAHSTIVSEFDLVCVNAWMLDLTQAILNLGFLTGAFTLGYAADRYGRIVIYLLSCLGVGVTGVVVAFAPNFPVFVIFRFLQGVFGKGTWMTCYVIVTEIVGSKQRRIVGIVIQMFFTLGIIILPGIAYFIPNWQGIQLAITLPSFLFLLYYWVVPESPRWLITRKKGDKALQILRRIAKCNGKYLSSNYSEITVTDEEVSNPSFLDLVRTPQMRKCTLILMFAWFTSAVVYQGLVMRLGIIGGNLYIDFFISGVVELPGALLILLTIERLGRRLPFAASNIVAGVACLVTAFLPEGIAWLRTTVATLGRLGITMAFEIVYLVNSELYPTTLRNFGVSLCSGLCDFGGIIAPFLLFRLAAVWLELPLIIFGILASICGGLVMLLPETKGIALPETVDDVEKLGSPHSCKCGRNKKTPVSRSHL

[2] = tested on: hOCT2 stably transfected HEK293 cells; assay: MTT cytotoxicity assay, hOCT2 cells; format: cell-based, human; conditions: for TC50 OCT2: MTT, 72 h, hOCT2 HEK293 cells, mean±SD of six experiments; for Fold increase over pcDNA5 OCT2: ratio of TC50 pcDNA5 to TC50 hOCT2 cells
[3] = tested on: pcDNA5 (control) stably transfected HEK293 cells; assay: MTT cytotoxicity assay, pcDNA5 control cells; format: cell-based, human; conditions: 72 h, vector control HEK293 cells, mean±SD of six experiments
[4] = tested on: hOCT1 stably transfected HEK293 cells; assay: MTT cytotoxicity assay, hOCT1 cells; format: cell-based, human; conditions: for TC50 OCT1: MTT, 72 h, hOCT1 HEK293 cells, mean±SD of six experiments; for Fold increase over pcDNA5 OCT1: ratio of TC50 pcDNA5 to TC50 hOCT1 cells
[5] = biological target: T2, hOCT1 (Homo sapiens, UniProt O15245); assay: ASP+-based fluorescence uptake inhibition assay, hOCT1; format: cell-based
T2 sequence (O15245 1-554): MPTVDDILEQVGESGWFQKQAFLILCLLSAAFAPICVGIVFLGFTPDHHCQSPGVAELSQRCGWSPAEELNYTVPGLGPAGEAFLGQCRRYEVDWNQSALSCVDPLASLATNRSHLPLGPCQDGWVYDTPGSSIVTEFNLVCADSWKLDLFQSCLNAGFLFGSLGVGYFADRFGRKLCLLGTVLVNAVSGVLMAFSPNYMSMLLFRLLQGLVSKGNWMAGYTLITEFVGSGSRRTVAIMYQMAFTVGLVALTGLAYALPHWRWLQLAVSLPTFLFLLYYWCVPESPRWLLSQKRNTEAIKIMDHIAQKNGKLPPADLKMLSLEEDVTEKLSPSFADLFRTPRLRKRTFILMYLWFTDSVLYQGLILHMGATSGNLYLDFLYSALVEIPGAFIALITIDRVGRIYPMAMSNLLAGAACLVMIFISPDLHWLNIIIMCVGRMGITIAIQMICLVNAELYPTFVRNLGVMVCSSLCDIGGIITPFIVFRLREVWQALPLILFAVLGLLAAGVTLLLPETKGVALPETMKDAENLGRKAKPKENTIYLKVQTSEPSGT

[6] = tested on: hOCT1-3 stably transfected HEK293 cells; assay: MTT cytotoxicity assay, result stated across hOCT1-3 cells; conditions: compared to vector-transfected HEK293 cells
[7] = tested on: hOCT3 stably transfected HEK293 cells; assay: MTT cytotoxicity assay, hOCT3 cells; format: cell-based, human; conditions: for TC50 OCT3: MTT, 72 h, hOCT3 HEK293 cells, mean±SD of six experiments; for Fold increase over pcDNA5 OCT3: ratio of TC50 pcDNA5 to TC50 hOCT3 cells
[8] = human plasma; ref Ito et al., 2012; cited from earlier work
[9] = biological target: T3, hOCT2 (Homo sapiens, UniProt O15244); conditions: read-out: Ki for hOCT2; hOCT2 expressed in HEK293 cells; ref Ito et al., 2012; cited from earlier work
T3 sequence (O15244 1-555): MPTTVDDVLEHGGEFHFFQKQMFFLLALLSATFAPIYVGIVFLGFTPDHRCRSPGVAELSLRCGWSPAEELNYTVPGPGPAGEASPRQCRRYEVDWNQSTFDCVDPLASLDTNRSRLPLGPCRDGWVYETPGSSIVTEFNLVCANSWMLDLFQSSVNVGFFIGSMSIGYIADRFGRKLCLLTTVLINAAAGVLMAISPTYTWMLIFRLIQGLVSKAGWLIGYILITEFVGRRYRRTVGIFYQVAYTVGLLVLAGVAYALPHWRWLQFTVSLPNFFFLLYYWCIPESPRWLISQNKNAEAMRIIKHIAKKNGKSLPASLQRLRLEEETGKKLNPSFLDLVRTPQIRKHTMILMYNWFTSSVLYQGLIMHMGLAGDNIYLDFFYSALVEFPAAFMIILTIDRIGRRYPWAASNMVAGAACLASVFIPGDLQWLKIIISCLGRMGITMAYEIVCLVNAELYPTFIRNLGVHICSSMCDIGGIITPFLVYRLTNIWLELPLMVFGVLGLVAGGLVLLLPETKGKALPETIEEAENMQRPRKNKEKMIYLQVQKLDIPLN

[10] = single ingestion of Ayahuasca, healthy volunteers; ref Riba et al., 2012; cited from earlier work
[11] = biological target: T1, hOCT3; assay: β-Carboline uptake assay; format: in vitro ADME; conditions: 1 μM substrate, 30 minutes
Procedure, shortened: (§1)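 Flp-in HEK293 cells stably expressing the transporter, with empty pcDNA5/FRT vector cells as control, were grown overnight at 100 000 cells/well on poly-L-ornithine-coated plastic. Cells were washed twice with HBSS, acclimated for 10 min at 37 °C, then given 1 µM substrate in HBSS for 30 min. Uptake was stopped with three ice-cold HBSS washes. Cells were lysed in acetonitrile with internal standard, and drug was quantified by ESI-positive LC-MS/MS and normalized to total protein (BCA).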

[12] = biological target: T2, hOCT1; assay: β-Carboline uptake assay; format: in vitro ADME; conditions: 1 μM substrate, 30 minutes
Procedure, shortened: as §1

[13] = biological target: T3, hOCT2; assay: ASP+-based fluorescence uptake inhibition assay, hOCT2; format: cell-based

Compound | IC50 [1] | TC50 OCT2 [2] | TC50 pcDNA5 [3] | TC50 OCT1 [4] | IC50 [5] | Effect of hOCT1-3 expression on cytotoxicity (in words) [6] | TC50 OCT3 [7] | Clinically encountered concentrations in plasma [8] | Ki [9] | Fold increase over pcDNA5 OCT2 [2] | Fold increase over pcDNA5 OCT1 [4] | Fold increase over pcDNA5 OCT3 [7] | Plasma concentration after Ayahuasca [10] | Accumulation in hOCT3 transfected cells relative to vector cells [11] | Accumulation in hOCT1 transfected cells relative to vector cells [12] | IC50 [13]
COc1ccc2c(c1)[nH]c1c(C)nccc12 [Harmine, 7-methoxy-1-methyl-9H-pyrido[3,4-b] indole] | 17.7 ± 1 µM | 3.01 ± 0.41 µM | 2.87 ± 0.47 µM | 2.55 ± 0.26 µM | 23.1 ± 2.8 µM | no significant effect | 2.81 ± 0.23 µM |  |  |  |  |  |  |  |  | 
CN/C(=N/CCSCc1nc[nH]c1C)NC#N [cimetidine] |  |  |  |  |  |  |  | 2.0 to 3.6 µM | 95 to 146 µM |  |  |  |  |  |  | 
C[n+]1ccc(-c2ccccc2)cc1 [MPP+, 1-methyl-4-phenylpyridinium] |  | 7.16±0.75 ^a μM | 63.6 ± 12.7 µM | 3.88±0.38 ^a μM |  |  | 5.86±0.68 ^a μM |  |  | 8.9 fold | 16.4 fold | 10.9 fold |  |  |  | 
COc1ccc2c3c([nH]c2c1)C(C)=NCC3 [Harmaline, 4,9-dihydro-7-methoxy-1-methyl-3H-pyrido[3,4-b] indole] | 4.76 ± 0.46 µM | 35.5 ± 3.8 µM | 23.0 ± 3.6 µM | 23.0 ± 5.1 µM | 27.6 ± 3.8 µM | no significant effect | 33.1 ± 8.2 µM |  |  | 0.65 fold | 1.0 fold | 0.69 fold | mid to high nanomolar range | ~ 2 fold | ~ 2 fold | 
C[n+]1ccc2c(c1)[nH]c1ccccc12.[I-] [Norharmanium, 2-methyl-9H-β-carboline-2-ium, iodide] | 13.1 ± 0.1 µM | 13.4±2.4 ^a μM | 119 ± 18 µM | 9.05±2.54 ^a μM | 70.5 ± 6.6 µM | greatly increased toxicity | 10.8±1.4 ^a μM |  |  | 8.9 fold | 13.1 fold | 11.0 fold |  |  |  | 
Cn1c2c(c3ccccc31)CC[N+](C)=C2.[I-] [2,9-dimethyl-4,9-dihydro-3Hβ-carbolin-2-ium, iodide] | 7.3 ± 0.5 µM | 117 ± 22 µM | 127 ± 18 µM | 119 ± 33 µM | 40.4 ± 2.4 µM | no significant effect | 80.6 ± 7.2 µM |  |  | 1.1 fold | 1.1 fold | 1.6 fold |  |  |  | 0.524 ± 0.088 µM
